# Published values of several laboratories.
# Protocols differ between the studies behind these lines.
# Sample: plasma
SMILES,system,conditions,quantity,result
Cc1cc(Nc2cc(N3CCN(C)CC3)nc(/C=C/c3ccccc3)n2)n[nH]1,human,"oral, 120 mg/m², patients",Vd/F,2440 L
C[C@@]1(c2cc(NC(=O)c3ccc(C#N)cn3)ccc2F)C=CSC(N)=N1,human,"oral, 90 mg, single dose",Vd/F,240 L
COc1ccc([C@@H]2CN(C(=O)[C@@H](O)CO)C[C@@]2(C)[C@@H](C)O)cc1OC1CN(c2ccc(C)cn2)C1,human,"oral, 40 mg, single dose, healthy volunteers",Vd/F,77.7 L
CCNCCCNC/C=C\CNCCCNCC,human,"intravenous, 100 mg, patients, infusion",Vd,1.17 L/kg
CO[C@H]1CC[C@H](N2C(=O)CNc3ncc(-c4ccc(C(C)(C)O)nc4)nc32)CC1,human,"oral, 30 mg, patients",Vd/F,195 L
COc1cc(C(=O)NC2CCN(C)CC2)c(F)cc1Nc1ncc(C(F)(F)F)c(Oc2cccc3c2C(=O)N(C)C3)n1,human,"oral, 10 mg, multiple doses, once daily, patients",Vd/F,776 L
c1cnc2ccc(Nc3nc(NC4CC4)c4nc[nH]c4n3)cc2c1,human,"oral, 50 mg/m², patients",Vd/F,597 L
CC(C)(Sc1ccncc1-c1ccc(C#N)c2ccccc12)C(=O)O,male human,"oral, 5 mg, single dose, fasted, healthy volunteers",Vd/F,419 L
